A short description of series [1]: Cytotoxicity against mouse RAW264.7 cells assessed as cell viability at 40 uM after 4 hrs by MTT assay relative to control. It counts as cell-based. The conditions noted are these: read-out: Activity. Summed up:
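RAW 264.7 cells plated at 3 × 10^5 cells/mL in phenol red-free 10% FBS–DMEM, incubated 24 h, then treated with compound plus 1 μg/mL LPS for 20 h. After the Griess step, MTT was added (final 500 μg/mL) for 4 h at 37 °C. Formazan dissolved in DMSO, A570 read; survival taken relative to control; triplicate.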

The target in series [2] is T1, Nuclear factor NF-kappa-B p105 subunit (Mus musculus) (UniProt P25799).
T1 sequence (whole entry): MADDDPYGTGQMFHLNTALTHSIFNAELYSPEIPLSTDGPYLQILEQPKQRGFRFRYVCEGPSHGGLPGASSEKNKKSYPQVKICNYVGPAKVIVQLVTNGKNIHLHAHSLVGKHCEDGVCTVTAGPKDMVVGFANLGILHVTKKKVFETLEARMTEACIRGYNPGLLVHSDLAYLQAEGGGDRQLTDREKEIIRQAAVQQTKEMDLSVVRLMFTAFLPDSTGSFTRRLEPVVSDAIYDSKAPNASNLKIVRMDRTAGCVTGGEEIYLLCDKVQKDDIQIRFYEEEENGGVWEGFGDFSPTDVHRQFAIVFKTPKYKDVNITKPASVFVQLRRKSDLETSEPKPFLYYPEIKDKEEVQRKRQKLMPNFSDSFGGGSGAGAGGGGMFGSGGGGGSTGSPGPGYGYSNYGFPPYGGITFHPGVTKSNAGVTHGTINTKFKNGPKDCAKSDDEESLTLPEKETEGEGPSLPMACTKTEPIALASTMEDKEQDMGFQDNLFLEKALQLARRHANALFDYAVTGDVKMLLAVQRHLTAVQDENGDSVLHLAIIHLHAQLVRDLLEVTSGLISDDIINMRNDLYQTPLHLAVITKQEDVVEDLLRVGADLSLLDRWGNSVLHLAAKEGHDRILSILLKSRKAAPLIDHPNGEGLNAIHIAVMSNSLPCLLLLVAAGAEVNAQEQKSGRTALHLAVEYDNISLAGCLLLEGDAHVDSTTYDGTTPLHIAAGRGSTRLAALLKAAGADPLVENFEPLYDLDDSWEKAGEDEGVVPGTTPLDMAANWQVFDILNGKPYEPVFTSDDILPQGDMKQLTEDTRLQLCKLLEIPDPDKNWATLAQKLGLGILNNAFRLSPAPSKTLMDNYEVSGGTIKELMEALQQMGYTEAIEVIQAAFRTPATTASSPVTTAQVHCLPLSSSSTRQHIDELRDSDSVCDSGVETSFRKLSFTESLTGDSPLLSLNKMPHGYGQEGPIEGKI
As to the kind of experiment: Inhibition of LPS-induced NFkappaB P50 protein nuclear translocation in mouse RAW264.7 cells at 40 uM after 30 mins by Western blotting analysis relative to control. Type of series: cell-based. An outline of the steps: (§1)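 Macrophages were exposed to compound for 30 min before LPS stimulation, with proteins extracted 30 min later. Nuclear extracts were prepared in Tris/KCl/NP-40 lysis buffer, then 420 mM NaCl buffer, and the cytosolic fraction was kept for IκB-α. Western blot on PVDF with ECL detection. Tests in triplicate; representative of three separate experiments.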
(A western blot detects proteins with antibodies after separation by electrophoresis.)

Series [3] deals with Mus musculus. The series is described as follows: Antiinflammatory activity in ICR mouse ear edema model assessed as inhibition of TPA-induced ear edema at 20 mg/kg, po administered 30 mins prior to TPA challenge measured after 4 hrs relative to vehicle-treated control. It counts as functional. Summed up:
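ICR mice (male, 18−20 g, 5 weeks old) dosed orally 30 min before TPA (1.0 μg in 20 μL acetone) was applied to inner and outer surfaces of the right ear. Killed by cervical dislocation after 4 h. Edema taken as the weight of a 5 mm punch biopsy of the right ear over the left. Ear homogenates were Western blotted for iNOS, COX-2 and IL-1β.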

Series [4] relates to RAW264.7. The series is described as follows: Inhibition of LPS-induced NF-kappaB transcriptional activity in mouse RAW264.7 cells treated 2 hrs prior to LPS challenge measured after 16 hrs by SEAP reporter gene assay relative to control. Type of series: cell-based. Summed up:
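NF-κB SEAP reporter assay in RAW 264.7 cells: 2 h compound pretreatment, then LPS for 16 h. Supernatants heated 65 °C for 5 min, then reacted with 2 M diethanolamine, 1 mM MgCl2 and 500 μM MUP for 1 h at 37 °C in the dark. Fluorescence read at ex 360/em 449 nm and normalized to protein. Expressed relative to vehicle control without LPS; triplicates.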

For series [5], the target named is Transcription factor p65 (Mus musculus) (UniProt Q04207). The series is described as follows: Inhibition of LPS-induced NFkappaB P65 protein nuclear translocation in mouse RAW264.7 cells at 10 uM after 30 mins by Western blotting analysis relative to control. It counts as cell-based. Summed up: as §1
The subject of series [6] is Rattus norvegicus. The series is described as follows: Antiinflammatory activity in rat paw edema model assessed as inhibition of carrageenan-induced paw edema at 20 mg/kg, po administered 30 mins prior to carrageenan challenge measured after 4 hrs relative to vehicle-treated control. It counts as functional. Summed up: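 Male Sprague–Dawley rats (150–170 g, 5 weeks old); compound dissolved in 0.5% CMC-Na and given orally 30 min before subplantar injection of 0.1 mL 1% carrageenan suspension in saline into the right hind paw, with saline injected into the left. Paw volume read by plethysmometer at 0 h and up to 6 h; n = 6.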
For orientation: Carrageenan injected into the paw causes an acute inflammation.

The target in series [7] is T1, Nuclear factor NF-kappa-B p105 subunit (Mus musculus). As to the kind of experiment: Inhibition of LPS-induced NF-kappaB p50 binding to DNA in mouse RAW264.7 cells at 10 to 40 uM after 1.5 hrs by spectrophotometry in presence of wild type oligonucleotide. It counts as cell-based.
The test system of series [8] is RAW264.7. As to the kind of experiment: Antiinflammatory activity in mouse RAW264.7 cells assessed as inhibition LPS-induced TNF-alpha protein expression at 40 uM after 4 hrs by Western blotting analysis relative to control. It counts as functional.
Series [9] concerns Rattus norvegicus. As to the kind of experiment: Antiinflammatory activity in rat paw edema model assessed as inhibition of carrageenan-induced COX2 protein expression in paw tissue at 20 mg/kg, po administered 30 mins prior to carrageenan challenge measured after 6 hrs by Western blotting analysis relative to vehicle-treated control. Type of series: functional, organism-based. More on the design: dose 20 mg/kg. Summed up:
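SD rats received compound orally in 0.5% CMC-Na 30 min before subplantar injection of 0.1 mL 1% carrageenan in saline. Paws were removed at 6 h, homogenized, and iNOS, COX-2 and IL-1β were assessed by Western blot. Triplicate, representative of three experiments.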

For series [10], the system named is RAW264.7. As to the kind of experiment: Antiinflammatory activity in mouse RAW264.7 cells assessed as inhibition LPS-induced TNF-alpha mRNA expression at 20 uM after 4 hrs by RT-PCR analysis relative to control. It counts as functional. Summed up:
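RAW 264.7 cells stimulated with LPS (1 μg/mL) with or without compound for 4 h. Total RNA was isolated and cytokine mRNA was analysed by RT-PCR: 94 °C 4 min, then 25−30 cycles of 94/55/72 °C for 30 s each, then 72 °C 5 min. Products were run on 2% agarose and stained with SYBR-Safe. Triplicate, representative of three experiments.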

Series [11] deals with RAW264.7. As to the kind of experiment: Antiinflammatory activity in mouse RAW264.7 cells assessed as inhibition of LPS-induced COX2 mRNA expression at 40 uM after 5 hrs by RT-PCR analysis relative to control. Type of series: functional. Summed up: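 RAW 264.7 cells exposed to 1 μg/mL LPS with or without compound for 5 h. Total RNA was analysed by RT-PCR: 25−30 cycles with annealing at 55 °C. Products were separated on 2% agarose gel with SYBR-Safe staining. Experiments in triplicate.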

The text below walks through data of ChEMBL document CHEMBL3259611, “Suppression of inflammatory responses by handelin, a guaianolide dimer from Chrysanthemum boreale, via downregulation of NF-κB signaling and pro-inflammatory cytokine production” (J Nat Prod, 2014).

In general, inhibition in vivo refers to the percentage by which the read-out fell short of the control.

SMILES strings stand for the structures. Active and inactive are the calls of the source. No cut-off for these calls is given here.

Transcription factor p65 (Mus musculus), sequence (Q04207 whole entry): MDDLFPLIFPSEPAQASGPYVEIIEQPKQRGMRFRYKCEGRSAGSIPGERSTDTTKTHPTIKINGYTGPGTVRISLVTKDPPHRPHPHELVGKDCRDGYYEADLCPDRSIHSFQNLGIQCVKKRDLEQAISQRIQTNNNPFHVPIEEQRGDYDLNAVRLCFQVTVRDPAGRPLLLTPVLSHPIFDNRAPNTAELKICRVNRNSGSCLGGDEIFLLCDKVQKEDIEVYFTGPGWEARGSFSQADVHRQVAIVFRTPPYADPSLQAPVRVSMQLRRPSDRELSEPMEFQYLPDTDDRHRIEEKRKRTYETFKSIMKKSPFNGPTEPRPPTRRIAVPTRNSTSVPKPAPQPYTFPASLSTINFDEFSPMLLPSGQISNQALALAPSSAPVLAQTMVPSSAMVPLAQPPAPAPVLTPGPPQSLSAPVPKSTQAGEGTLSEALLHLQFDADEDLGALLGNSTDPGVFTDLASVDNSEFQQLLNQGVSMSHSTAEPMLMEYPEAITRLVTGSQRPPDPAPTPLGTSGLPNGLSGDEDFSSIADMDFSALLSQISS

On to `C=C1C(=O)O[C@@H]2[C@@H]3[C@@]4(C=C[C@@]3(C)[C@]3(C4)C(=O)O[C@@H]4[C@H]5C(C)=CC[C@H]5[C@](C)(O)C[C@H](OC(C)=O)[C@H]43)[C@](C)(O)CC[C@@H]12`, for which the viability at 4 h, 40 µM in series [1] worked out at 83%. In addition, the fold change (FC) in series [2] amounted to 0.16; in series [8], 0.56; in series [10], 0.66; in series [11], 0.22. The figures for the inhibition in vivo at 20 mg/kg in series [3] and in series [6] were 56% and 35%, respectively. Also, the inhibition result in [4], in [5] and in [9] was “Active” each time. Besides, the inhibition entry in [7] was “inactive”.
